This sample holds only a part of the variants without activity.
B1: tRNA (parent)
chain: GUUCCGUUGGCGUAAUGGUAACGCGUCUCCCUCCUAAGGAGAAGACUGCGGGUUCGAGUCCCGUACGGAACG

Variants of: B1
Assay: yeast fitness relative to wild type (ratio to wild type); higher = fitter; tRNA-Arg(CCU), competitive growth, 37 C, YPD
Outline: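 Gene amplicons from the start population and from each of six end populations were read by 100-nucleotide paired-end sequencing. Those end populations came from pooled Saccharomyces cerevisiae strains carrying tRNA-Arg(CCU) gene variants at the native locus, competed in YPD at 37°C for 24 hours. Fitness relative to wild type was worked out from changes in genotype frequencies. Genotypes needed ≥ 100 starting reads, and estimates < 0.5 were set to 0.5.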

Going from GUUCCGUUGGCGUAAUGGUAACGCGUCUCCCUCCUAAGGAGAAGGUUGCGCGUUCGAGUCCCGUACGGAACG to GUUCCGUUGGCGUAAUGGUAACGCGUCUCCCUCCUAAGGAGAAAACUGCCGGUUCGAGUCCCGUACGGAGCG, the yeast fitness rises from no more than 0.5 to 0.537.

Going from GUUCCGUUGGCGUAAUGGUAACGCGUCUCCCUCCUAAGGAGAUGACUGCGGGUCCGAGUCCCGUACGGAACG to GUUCCGUUGGCGUAAUGGUAACGCGUCUCCCUCCUAAGGAGAUGACUGCGGGUACGAGUCCCGUACGGAACG, the yeast fitness falls from 0.92 to 0.683.

Going from GUUCCGUUGGCGUAAUGGUAACGCGUCUCCCUCCUAAGGAGAAGCCUACGGGUUCGAGUCCCGUACGGAUCG to GUUCCGUUGGCGUAAUGGUAACGCGUCUCCCUCCUAAGGAGAAGGCUGCGGGUUCGAGUCUCGUACGGAACG, the yeast fitness rises from 0.654 to 1.03.

First: GUUCCGUUGGCGUAAUGGUAACGCGUCUCCCUCCUAAGGAGAAAACUGCGGGUUCGUGUCCCGUAUGGAACG
Second: GUUCCGUUGGCGUAAUGGUAACGCGUCUCCCUCCUAAGGAGAAGGCUGCGGGUUCGAGUCCCGUAAGGAACG
The yeast fitness of the first is lower: 0.547 for the first, 0.581 for the second.

Compared with GUUCCGUUGGCGUAAUGGUAACGCGUCUCCCUCCUAAGGAGAAGGCUGCGGGUUCGAGUCCCGUACGGACCG, GUUCCGUUGGCGUAAUGGUAACGCGUCUCCCUCCUAAGGAGAAGCCUGCGGGUACGAGUCCCGUAUGGAACG is lower in yeast fitness: 0.989 for the first, no more than 0.5 for the second.

Compared with GUUCCGUUGGCGUAAUGGUAACGCGUCUCCCUCCUAAGGAGAAGGCUGCGGGUUAGACUCCCGUACGGAACG, GUUCCGUUGGCGUAAUGGUAACGCGUCUCCCUCCUAAGGAGAUGACUGCGGGUUCGAGUCCCCUACGGAUCG is higher in yeast fitness: 0.537 for the first, 0.54 for the second.

Going from GUUCCGUUGGCGUAAUGGUAACGCGUCUCCCUCCUAAGGAGAAGCCUGCGGGUUCGAGUCCCAUACGGUACG to GUUCCGUUGGCGUAAUGGUAACGCGUCUCCCUCCUAAGGAGAAGGCUGCAGGUUCGAGUCCCGUACGGAACG, the yeast fitness rises from 0.793 to 0.857.

First: GUUCCGUUGGCGUAAUGGUAACGCGUCUCCCUCCUAAGGAGAAGCCUGCGGGUUCGAGUCCCGUGUGGAACG
Second: GUUCCGUUGGCGUAAUGGUAACGCGUCUCCCUCCUAAGGAGAACAGUGCGGGUUUGAGUCCCGUACGGAACG
The yeast fitness of the first is higher: 0.679 for the first, no more than 0.5 for the second.

Going from GUUCCGUUGGCGUAAUGGUAACGCGUCUCCCUCCUAAGGAGAAUACUGCGGGUUCGAAUCCCGUACGGAACG to GUUCCGUUGGCGUAAUGGUAACGCGUCUCCCUCCUAAGGAGAAGCCUGCGGGUUCGAGUCCCGUACCGAACG, the yeast fitness falls from 0.946 to 0.639.

Going from GUUCCGUUGGCGUAAUGGUAACGCGUCUCCCUCCUAAGGAGAAGCCUGCGGGUUCGAGUCCCGUACUGAACG to GUUCCGUUGGCGUAAUGGUAACGCGUCUCCCUCCUAAGGAGAACACUGCGGGUUCGAGUCCCGUUCGGAACG, the yeast fitness falls from 0.874 to 0.873.

Compared with GUUCCGUUGGCGUAAUGGUAACGCGUCUCCCUCCUAAGGAGAACGCUGCGGGUUCGAGUCCCGUACGGAACG, GUUCCGUUGGCGUAAUGGUAACGCGUCUCCCUCCUAAGGAGAACACUGUGGGUUCGAGUCCCGGACAGAACG is lower in yeast fitness: 0.958 for the first, 0.512 for the second.

First: GUUCCGUUGGCGUAAUGGUAACGCGUCUCCCUCCUAAGGAGAACACUGCGGGUUCGAGUCCCGUACGGACCG
Second: GUUCCGUUGGCGUAAUGGUAACGCGUCUCCCUCCUAAGGAGAACACUGCGGGUUCGAGUCCCGUACGGAUCG
The yeast fitness of the first is lower: 0.927 for the first, 0.959 for the second.

First: GUUCCGUUGGCGUAAUGGUAACGCGUCUCCCUCCUAAGGAGAACACUGGGGGUUCGAGACCCGUACGGAACG
Second: GUUCCGUUGGCGUAAUGGUAACGCGUCUCCCUCCUAAGGAGAACACUGCGGGUUCGAGUCCCGUACGGCACG
The yeast fitness of the first is lower: no more than 0.5 for the first, 0.85 for the second.

Going from GUUCCGUUGGCGUAAUGGUAACGCGUCUCCCUCCUAAGGAGAACACUGCGGGUUCGAGUCCCGUACGGUACG to GUUCCGUUGGCGUAAUGGUAACGCGUCUCCCUCCUAAGGAGAAGCCUGCAGGUUCGAGUCCUGUACGGAACG, the yeast fitness falls from 0.895 to 0.868.

First: GUUCCGUUGGCGUAAUGGUAACGCGUCUCCCUCCUAAGGAGAAAGCUGCGCGUUCGAGUCCCGUACGGAACG
Second: GUUCCGUUGGCGUAAUGGUAACGCGUCUCCCUCCUAAGGAGAAAACUGCGGGUUCCAGUCCCGUACGGAACG
The yeast fitness of the first is lower: no more than 0.5 for the first, 0.585 for the second.

Compared with GUUCCGUUGGCGUAAUGGUAACGCGUCUCCCUCCUAAGGAGAACACUACGGGUUCGAAUCCCGUACGGAACG, GUUCCGUUGGCGUAAUGGUAACGCGUCUCCCUCCUAAGGAGAAAACUGGGGGUUCGAGUCCCGUUCGGAACG is lower in yeast fitness: 0.881 for the first, 0.547 for the second.

GUUCCGUUGGCGUAAUGGUAACGCGUCUCCCUCCUAAGGAGAACACUGCGGGUUCGAGUUCCGUACGGAGCG and GUUCCGUUGGCGUAAUGGUAACGCGUCUCCCUCCUAAGGAGAACACUGCGGGUUCGAGUCCUGUAGGGAACG cannot be ordered by yeast fitness: no more than 0.5 for the first, no more than 0.5 for the second.

Compared with GUUCCGUUGGCGUAAUGGUAACGCGUCUCCCUCCUAAGGAGAUGACUGCGGGUUCAAGUCCCGUAGGGAACG, GUUCCGUUGGCGUAAUGGUAACGCGUCUCCCUCCUAAGGAGAAGGCUGCGGGUUUGAGUCCCGUACAGGACG is lower in yeast fitness: 0.553 for the first, no more than 0.5 for the second.

GUUCCGUUGGCGUAAUGGUAACGCGUCUCCCUCCUAAGGAGAAGCCUGCCGGUUCGAGUCCCGUACGGAACG showed a yeast fitness of 0.604.

From the RNAGym collection of RNA variant scans (doi:10.1126/science.aae0568)
